{"source": "ChEMBL document CHEMBL1914310", "about": "“Microbial transformations of diosgenin by the white-rot basidiomycete Coriolus versicolor” (2011)", "key": {"HEK293": {"tested_on": "HEK293", "assay": "Inhibition of human NF-kappaB in HEK cells by luciferase reporter gene assay", "format": "cell-based", "procedure,_shortened": "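HEK293 cells with a chromosomally integrated luciferase reporter under an NF-κB response element. Pathway activation induced by human tumor necrosis factor. After incubation, treated cells were lysed in reporter lysis buffer. Luciferase light output was read on a luminometer.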"}, "U-87MG ATCC": {"tested_on": "U-87MG ATCC", "assay": "Cytotoxicity against human U87 cells after 48 hrs by XTT assay", "format": "functional, cell-based", "procedure,_shortened": "(§1)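 U87 glioma cells kept in ATCC-recommended medium with 10% FBS at 37 °C, 5% CO2. Seeded at 1000 cells/well, exposed to compounds for 48 h. XTT added, then plates held another 4 h at 37 °C. Viability read colorimetrically per the kit protocol; inhibition taken at 100 μM.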"}, "[1]": {"assay": "Cytotoxicity against human U87 cells assessed as growth inhibition at 100 uM after 48 hrs by XTT assay", "format": "functional, U-87MG ATCC", "conditions": "U-87 MG, read-out: GI", "procedure,_shortened": "as §1"}}, "note": "Active and inactive are the calls of the source. The calls are words filed in the database; no cut-off is given here.", "data": [{"smiles": "C[C@@H]1CC[C@@]2(OC1)O[C@H]1C[C@H]3[C@@H]4[C@H](O)C=C5C[C@@H](O)CC[C@]5(C)[C@H]4C[C@@H](O)[C@]3(C)[C@H]1[C@@H]2CO", "values": [{"measurement": "inhibition", "setting": "HEK293", "value": "inactive"}]}, {"smiles": "C[C@@H]1CC[C@@]2(OC1)O[C@H]1C[C@H]3[C@H]4[C@H]([C@H](O)C[C@]3(C)[C@H]1[C@@H]2CO)[C@@]1(C)CC[C@H](O)CC1=C[C@@H]4O", "values": [{"measurement": "inhibition", "setting": "HEK293", "value": "inactive"}]}, {"smiles": "C[C@@H]1CC[C@@]2(OC1)O[C@H]1C[C@H]3[C@@H]4[C@@H](O)C=C5C[C@@H](O)CC[C@]5(C)[C@H]4CC[C@]3(C)[C@H]1[C@@H]2C", "values": [{"measurement": "inhibition", "setting": "HEK293", "value": "inactive"}, {"measurement": "Activity", "setting": "U-87MG ATCC", "value": "inactive"}]}, {"smiles": "C[C@@H]1CC[C@@]2(OC1)O[C@H]1C[C@H]3[C@@H]4CCC5=CC(=O)CC[C@]5(C)[C@H]4CC[C@]3(C)[C@H]1[C@@H]2C", "values": [{"measurement": "inhibition", "setting": "HEK293", "value": "inactive"}, {"measurement": "Activity", "setting": "U-87MG ATCC", "value": "inactive"}]}, {"smiles": "C[C@@H]1CC[C@@]2(OC1)O[C@H]1C[C@H]3[C@@H]4[C@@H](O)C=C5C[C@@H](O)CC[C@]5(C)[C@H]4CC[C@]3(C)[C@H]1[C@@H]2CO", "values": [{"measurement": "inhibition", "setting": "HEK293", "value": "inactive"}, {"measurement": "Activity", "setting": "U-87MG ATCC", "value": "inactive"}, {"measurement": "inhibition of growth at 100 µM", "setting": "[1]", "value": 28.2, "unit": "%"}]}, {"smiles": "C[C@@H]1CC[C@@]2(OC1)O[C@H]1C[C@H]3[C@@H]4[C@@H](O)C=C5C[C@@H](O)CC[C@]5(C)[C@H]4C[C@@H](O)[C@]3(C)[C@H]1[C@@H]2C", "values": [{"measurement": "inhibition", "setting": "HEK293", "value": "inactive"}, {"measurement": "Activity", "setting": "U-87MG ATCC", "value": "inactive"}]}, {"smiles": "C[C@@H]1CC[C@@]2(OC1)O[C@H]1C[C@H]3[C@@H]4[C@@H](O)C=C5C[C@@H](O)CC[C@]5(C)[C@H]4C[C@@H](O)[C@]3(C)[C@H]1[C@@H]2CO", "values": [{"measurement": "inhibition", "setting": "HEK293", "value": "inactive"}, {"measurement": "Activity", "setting": "U-87MG ATCC", "value": "inactive"}]}, {"smiles": "CC(=O)O[C@H]1CC[C@@]2(C)C(=CC[C@H]3[C@@H]4C[C@@H]5O[C@]6(CC[C@@H](C)CO6)[C@@H](C)[C@@H]5[C@@]4(C)CC[C@@H]32)C1", "values": [{"measurement": "inhibition", "setting": "HEK293", "value": "inactive"}, {"measurement": "Activity", "setting": "U-87MG ATCC", "value": "inactive"}]}, {"smiles": "C[C@@H]1CC[C@@]2(OC1)O[C@H]1[C@H](O)[C@H]3[C@@H]4[C@H](O)C=C5C[C@@H](O)CC[C@]5(C)[C@H]4CC[C@]3(C)[C@H]1[C@@H]2CO", "values": [{"measurement": "inhibition", "setting": "HEK293", "value": "inactive"}, {"measurement": "Activity", "setting": "U-87MG ATCC", "value": "inactive"}]}, {"smiles": "C[C@@H]1CC[C@@]2(OC1)O[C@H]1C[C@H]3[C@@H]4CC[C@H]5C[C@@H](O)CC[C@]5(C)[C@H]4CC[C@]3(C)[C@H]1[C@@H]2C", "values": [{"measurement": "inhibition", "setting": "HEK293", "value": "inactive"}]}, {"smiles": "C[C@@H]1CC[C@@]2(OC1)O[C@H]1C[C@H]3[C@@H]4CC=C5C[C@@H](O)CC[C@]5(C)[C@H]4CC[C@]3(C)[C@H]1[C@@H]2C", "values": [{"measurement": "inhibition", "setting": "HEK293", "value": "inactive"}]}]}
